Drawing on PubChem BioAssay AID652260 (The Scripps Research Institute Molecular Screening Center, 2013), this text covers activation for 63 compounds.

The campaign covered roughly 3,500 compounds. About 1,000 (29%) were called active.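 The calls were made as follows: active = activation above its plate's cutoff, the mean activation of tested wells plus 3 SD (cut at about 7.9% in these data); inactive = the rest.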 Only a sample is shown.

A short description of this assay: BRM-dependent MMTV reporter reactivation – cell-based, luminescence, triplicate, confirmation (AID 652260). To be noted: MG213 cells, MMTV-luciferase with dexamethasone, overnight, at 9.1 µM, active compounds read high, DMSO wells 0%, reference activator 100%, MG213 cells expressing E1A, Rb sequestered. The method, boiled down: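 Schedule – compound exposure 24 h at 37 °C after 1-day dexamethasone priming · Assay system – MG213 MMTV-luciferase reporter cells · Amount – 600 cells in each well · Detection – luciferase luminescence (OneGlo) · Dosing – 9.1 µM single dose · Buffer or medium – assay medium with 2.5% FBS plus 0.1 µM dexamethasone · Benchmarks – DMSO and reference activator wells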
On to `COc1cccc(-c2nc3cc(C)ccc3o2)c1`, for which the activation is 7.4% (inactive).

For the compound `CC1(C)CC(=O)C=C(NCCCNC2CCCCC2)C1`, the activation was -0.17% (inactive).

As to `COc1ccc(C(CNC(=O)c2ccc(S(=O)(=O)Nc3ccccc3F)cc2)N(C)C)cc1` (stereo not drawn), the activation was 0.35% (inactive).

As to `CC(=O)Nc1ccc(Nc2c3ccccc3nc3ccccc23)cc1`, the activation was 43% (active).

In the case of `CC(C)(C)C(=O)CSc1nc2ccccc2o1`, the activation was 6.81% (inactive).

Regarding `O=C(NCC1CCCO1)c1cc2c(s1)CCCC2` (stereo not drawn), the activation was 11% (active).

In the case of `COc1cc(CN2CCC(C(N)=O)CC2)ccc1OCc1ccccc1`, the activation was 13% (active).

`NS(=O)(=O)c1ccccc1NC(=O)c1c(O)c2ccccc2[nH]c1=O`: the activation is 12.1% (active).

As to `O=C(c1cccs1)C1C(c2ccc(Br)cc2)NC(=S)NC1(O)C(F)(F)F` (stereo not drawn), the activation is 5.35% (inactive).

Regarding `Cn1cc(/C=C/C(=O)N2CCCC(C(=O)c3ccc(C(F)(F)F)cc3)C2)cn1` (stereo not drawn), the activation was 1.67% (inactive).

In the case of `CC(=O)c1sc(NC(=O)c2ccc(C)cc2)nc1C`, the activation is 6.35% (inactive).

In the case of `O=C(Nc1ccc2nccnc2c1)c1ccco1`, the activation is 5.96% (inactive).

As for `CCOC(=O)c1c(C)[nH]c(C2=NNC(=NC(C)COC)SC2)c1C` (stereo not drawn), the activation was 10.6% (active).

For the compound `Cc1ccccc1C1=N/C(=C/c2cccnc2)C(=O)O1`, the activation was 0.02% (inactive).

For `COc1ccc2ccccc2c1CNCc1ccccn1`, the activation was 0.73% (inactive).

Regarding `CN(C)c1nc(=Nc2cccc(Cl)c2)ss1`, the activation is -15.3% (inactive).

Take `O=[N+]([O-])c1ccc2c(c1)Nc1nc3ccccc3nc1N2`: the activation is 24.9% (active).

On to `Cc1cc2oc3ccc(NCCC4CCCN4C)cc3c(=O)c2cc1C` (stereo not drawn), for which the activation was 5.48% (inactive).

In the case of `CCN(CC)C(=O)c1sc2nc(-c3ccccc3)ccc2c1N`, the activation is 9.6% (active).

Take `CCOC(=O)C(C)n1cnc2c(nnn2-c2cccc(OC)c2)c1=O` (stereo not drawn): the activation was 4.29% (inactive).

On to `CCNC(=S)N1CCN(c2ncccn2)CC1`, for which the activation is -2.06% (inactive).

With `O=C1Cc2cc(S(=O)(=O)Nc3cccc(F)c3)ccc2N1`, the activation was 0.74% (inactive).

As to `CC(=O)c1ccc(NC(=O)c2sc3nc4n(c(=O)c3c2C)CCCCC4)cc1`, the activation is -0.4% (inactive).

As for `Cc1ccccc1C#CC1=CC(=O)CC(C)(C)C1`, the activation was 1% (inactive).

As for `CCCSC(=S)NC1CCS(=O)(=O)C1` (stereo not drawn), the activation is -0.53% (inactive).

On to `CCCn1nc(C(=O)Nc2ccc3nc(C)sc3c2)c2ccccc2c1=O`, for which the activation is -0.9% (inactive).

On to `C=CC(=O)OCCOCCOCCOCCOC(=O)C=C`, for which the activation is 7.95% (active).

For the compound `Cc1ccc(C(=O)CSc2ccccc2C(=O)O)cc1`, the activation was 16.1% (active).

Regarding `O=C(CSc1nc2ccccc2[nH]1)c1cccs1`, the activation is 2.82% (inactive).

As for `Cc1ccsc1C(=O)N/N=C/c1ccc([N+](=O)[O-])cc1`, the activation was 6.1% (inactive).

For `Cc1nc(N=C(N)N)nc2c(C)cccc12`, the activation was 40.3% (active).

On to `CN(C)CCNC(=O)c1cccc(-c2cnc3c(NC=O)cc(-c4cccc(C(F)(F)F)c4)cn23)c1`, for which the activation is -12.7% (inactive).

Consider `Cc1ccsc1-c1nc(CSCC(=O)NCCN2CCCC2)c(C)o1`, for which the activation is -0.08% (inactive).

Take `O=C(Cn1ncc(N2CCCC2)c(Br)c1=O)c1ccc(Cl)cc1`: the activation is 3.52% (inactive).

Take `COc1cccc(C(=O)Nc2nc3ccc(S(C)(=O)=O)cc3s2)c1`: the activation is 2.8% (inactive).

As to `COc1ccc(C(=O)Nc2ccc3c(c2)OCO3)cc1OC`, the activation was 7.86% (active).

On to `C=C1C(=O)[C@]23C[C@H]1CCC2[C@@]1(C)C(C[C@@H]3O)[C@](C)(C(=O)O)CC[C@@H]1O` (stereo partly drawn), for which the activation was 28.4% (active).

Turning to `Cc1ccc(C(=O)NNC(=O)c2cccs2)cc1`, the activation is 1.93% (inactive).

`O=C(N[C@H]1CC[C@H](CC(=O)N2CCCCC2)O[C@@H]1CO)c1cccc(F)c1`: the activation is 0.05% (inactive).

As for `Cc1ccc(-c2c(C)n([O-])c3c([n+]2=O)CCC3)cc1`, the activation is 6.67% (inactive).

Consider `Cc1ccc(NC(=O)c2cc3ccccc3o2)cc1`, for which the activation was 10.6% (active).

Regarding `Cn1cccc1/C=N/NC(=O)c1ccc(OC(F)(F)C(F)F)cc1`, the activation was 3.85% (inactive).

With `Cc1cc(O)c(NC(=O)c2ccc(C)c([N+](=O)[O-])c2)cc1C`, the activation is 5.6% (inactive).

For the compound `COC(=O)C1C(=O)c2c([nH]c(C(=O)OCCSC)c2C)CC1C` (stereo not drawn), the activation was 6.36% (inactive).

For the compound `O=C(c1cc(-c2ccc(O)cc2)on1)N1CCOCC1`, the activation was 7.73% (inactive).

In the case of `CCCCn1nnnc1C(c1cc2ccccc2o1)N(C)Cc1ccc(Cl)c(Cl)c1` (stereo not drawn), the activation is -4.28% (inactive).

Take `COc1ccc(Cn2c(C)c(C)c(C#N)c2NC(=O)Nc2ccc(F)cc2)cc1`: the activation was 4.61% (inactive).

`Cc1c(NC(=O)CSc2cccc3cccnc23)c(=O)n(-c2ccccc2)n1C`: the activation is -8.3% (inactive).

Consider `COc1ccc(C(=O)N/N=c2\oc3ccccc3cc2C(N)=O)cc1`, for which the activation was 1.59% (inactive).

For `COc1ccc(S(=O)(=O)NC(C)C(=O)N2CCCCCC2)cc1` (stereo not drawn), the activation is -2.64% (inactive).

For the compound `COc1ccc(-c2cc(-c3ccc(N)cc3)nc(N)c2C#N)cc1OC`, the activation was -1.93% (inactive).

In the case of `Cc1ccc(F)c(NC(=O)CCc2ccccc2)c1`, the activation is 5.33% (inactive).

For the compound `COc1cccc(C(=O)Nc2cc3c(cc2Br)OCCCO3)c1`, the activation was 9.25% (active).

On to `O=C1/C(=C\c2ccc([N+](=O)[O-])cc2)CS(=O)(=O)C/C1=C/c1ccc([N+](=O)[O-])cc1`, for which the activation was -15.7% (inactive).

Turning to `COCn1c(COc2ccccc2)nc2ccccc21`, the activation was 8.62% (active).

For `CCc1cc2c(=O)c(-c3ccon3)c(N)oc2cc1OC`, the activation is 14% (active).

Take `COCC(C)n1c(SCc2ccc(C(=O)OC)o2)nc2ccccc2c1=O` (stereo not drawn): the activation is 0.09% (inactive).

For `COc1ccc(C(=O)NC2=NCCS2)c(OC)c1`, the activation was 10.5% (active).

As for `Cc1cccc(-n2c(O)c(C=Nc3ccccc3N)c(=O)[nH]c2=O)c1`, the activation was 11.1% (active).

Take `CN1CCN(CCCNC(=O)c2ccc(/C=C3\Oc4ccccc4N(Cc4ccc(Cl)cc4)C3=O)cc2)CC1`: the activation is 3.44% (inactive).

`CCc1ccc(NC2Nc3cc(C)nn3S2)cc1` (stereo not drawn): the activation is 8.74% (active).

In the case of `O=C(Nc1cccc([N+](=O)[O-])c1)c1ccc2c(c1)OCO2`, the activation is 3.25% (inactive).

In the case of `CCc1c(C)c2ccc(OC3CCCCC3=O)cc2oc1=O` (stereo not drawn), the activation was 12.2% (active).
